Measured values reported in PubChem BioAssay AID588754 (Broad Institute, 2011).
Activity calls are given as the source filed them.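 The calls were made as follows: active = fitted curve shows reduced dye-labelled HDL uptake, half-maximal concentration at most ten times top dose; inconclusive = flat curve with 30 to 70% inhibition, or unreliable fit; inactive = the rest.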

The compounds below were run against Scavenger receptor class B member 1 (Mus musculus) (UniProt Q61009) (assay: SR-BI-mediated DiI-HDL uptake inhibitors, dose response, ldlA[mSR-BI] CHO cells, powder samples, set 5 (AID 588754)). Settings: DiI-HDL uptake fluorescence, 3 h.
Sequence of Scavenger receptor class B member 1 (Mus musculus) (Q61009 whole entry, looked up): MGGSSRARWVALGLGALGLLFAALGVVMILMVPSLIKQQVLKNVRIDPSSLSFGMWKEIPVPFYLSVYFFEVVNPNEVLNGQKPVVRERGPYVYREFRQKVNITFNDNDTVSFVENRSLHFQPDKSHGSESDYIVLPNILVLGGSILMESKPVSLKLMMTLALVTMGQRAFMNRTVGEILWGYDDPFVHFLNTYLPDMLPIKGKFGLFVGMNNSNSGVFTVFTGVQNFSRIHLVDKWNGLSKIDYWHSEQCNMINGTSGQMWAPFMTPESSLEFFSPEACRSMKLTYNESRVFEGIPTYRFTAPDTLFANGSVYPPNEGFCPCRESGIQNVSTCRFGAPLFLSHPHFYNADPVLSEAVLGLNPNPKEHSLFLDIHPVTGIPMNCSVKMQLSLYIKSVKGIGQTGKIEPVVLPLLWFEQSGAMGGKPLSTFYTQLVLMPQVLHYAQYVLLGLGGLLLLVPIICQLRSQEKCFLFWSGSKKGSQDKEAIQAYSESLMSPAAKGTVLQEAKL
Outline: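 Detection: bottom-read DiI fluorescence after washing, ex 550/em 595 nm; Assay system: LDL receptor-deficient CHO ldlA cells overexpressing murine SR-BI; Medium: Ham's F12 with fatty acid-free BSA and HEPES; Schedule: 3 h exposure to compound plus DiI-HDL at 37 °C; Also added: DiI-labeled HDL at 10 µg/mL final.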
Compound CCCCCCC1CCC/C1=N\NC(N)=S (stereo not drawn) has an AC50 of 16.6 nM.
For CCC(=O)N1CCc2cc(-c3csc(NC(=O)c4ccc(F)c(OC)c4)n3)ccc21, the AC50 was 25.8 nM.
Work on Cc1ccc2oc(-c3cccc(NC(=O)c4cc(-n5cnnc5)ccc4Cl)c3)nc2c1 yielded an AC50 of 3620 nM.
CCC(=O)N1CCc2cc(-c3csc(NC(=O)c4cc5ccccc5o4)n3)ccc21 showed an AC50 of 256 nM.
In the case of CC(C(=O)NC1CCCC1)N(C(=O)Cn1nnc(-c2ccc3c(c2)OCO3)n1)C1CCCCC1 (stereo not drawn), the AC50 was 49.9 nM.
With CCC(=O)N1CC(C)(C)c2cc(-c3csc(NC(=O)c4ccco4)n3)ccc21 the AC50 was 20.3 nM.
CC(=O)N1CCc2cc(-c3nc(NC(=O)c4cccc(OC(F)(F)F)c4)sc3C)ccc21 showed an AC50 of 26 nM.
Compound COc1ccc(-c2nnn(CC(=O)N(C3CCCCC3)C(C)C(=O)NC3CCCC3)n2)cc1OC (stereo not drawn) has an AC50 of 65.2 nM.
In the case of C[C@@H](C(=O)NC1CCCC1)N(C(=O)Cn1nnc(-c2ccc3c(c2)OCO3)n1)C1CCCCC1, the AC50 was 2270 nM.
COc1ccc(-c2cc(CC(=O)N(C3CCCCC3)C(C)C(=O)NC3CCCC3)no2)cc1OC (stereo not drawn) gave an AC50 of 29.4 nM.
COc1ccc(-c2nc(CC(=O)N(C3CCCCC3)C(C)C(=O)NC3CCCC3)co2)cc1OC (stereo not drawn) showed an AC50 of 148 nM.
For CCC(=O)N1CCc2cc(-c3csc(NC(=O)c4cc(OC)cc(OC)c4)n3)ccc21, the AC50 was 42.6 nM.
C[C@@H]1CN([C@H](C)CO)C(=O)c2cc(NC(=O)Cc3cn(C)c4ccccc34)ccc2O[C@H]1CN(C)S(=O)(=O)c1ccc(Cl)cc1 showed an AC50 of 5.98 nM.
Work on CCC(=O)N1CCc2cc(-c3csc(NCc4cc(OC)cc(OC)c4)n3)ccc21 yielded an AC50 of 372 nM.
Compound C[C@H](C(=O)NC1CCCC1)N(C(=O)Cn1nnc(-c2ccc3c(c2)OCO3)n1)C1CCCCC1 has an AC50 of 18.9 nM.
With COc1ccc(-c2nnn(CC(=O)N(CC(=O)N(C)C3CCCC3)C3CCCCC3)n2)cc1OC the AC50 was 1610 nM.
With COC(=O)N1CCc2cc(-c3csc(NC(=O)c4cc(OC)cc(OC)c4)n3)ccc21 the AC50 was 39 nM.
Work on CCC(=O)N1CCc2cc(-c3csc(NC(=O)c4cc(OC)c(OC)c(OC)c4)n3)ccc21 yielded an AC50 of 2.76 nM.
In the case of O=C(Nc1nc(-c2ccc3c(c2)CCN3)cs1)c1ccco1, the AC50 was 21.1 nM.
CCC(=O)N1CCc2cc(-c3csc(NC(=O)c4cccc(OC(F)(F)F)c4)n3)ccc21 gave an AC50 of 266 nM.
CCC(=O)Nc1ccc(-c2csc(NC(=O)c3cccc(OC)c3)n2)cc1 gave an AC50 of 110 nM.
For COc1cc(OC)cc(C(=O)Nc2nc(-c3ccc4c(c3)CCN4C(=O)CN(C)C)cs2)c1, the AC50 was 19.5 nM.
COc1ccc(-c2nnn(CC(=O)N(CC(=O)N3CCCCC3)C3CCCCC3)n2)cc1OC gave an AC50 of 9200 nM.
COc1ccc(-c2nnn(CC(=O)N(CC(=O)NC3CCCC3)C3CCCCC3)n2)cc1OC was tested, and the AC50 was 36.5 nM.
With O=C(CN(C(=O)Cn1nnc(-c2ccc3c(c2)OCO3)n1)C1CCCCC1)NC1CCCC1 the AC50 was 60.2 nM.
CCNC(=O)N1CCc2cc(-c3csc(NC(=O)c4cc(OC)cc(OC)c4)n3)ccc21 showed an AC50 of 2.28 nM.
For COc1cc(OC)cc(C(=O)Nc2nc(-c3ccc4c(c3)CCN4C(=O)OC(C)(C)C)cs2)c1, the AC50 was 0.909 nM.
Compound COc1cc(OC)cc(C(=O)Nc2nc(-c3ccc4c(c3)CCN4C(C)=O)cs2)c1 has an AC50 of 207 nM.
For CCC(=O)N1CCc2cc(-c3csc(NC(=O)c4cccc(OC)c4)n3)ccc21, the AC50 was 35 nM.
CCC(=O)n1ccc2cc(-c3csc(NC(=O)c4cc(OC)cc(OC)c4)n3)ccc21 was tested, and the AC50 was 89.3 nM.
In the case of COCC(=O)N1CCc2cc(-c3csc(NC(=O)c4cc(OC)cc(OC)c4)n3)ccc21, the AC50 was 2.81 nM.
In the case of CCC(=O)N1CC(C)(C)c2cc(-c3csc(NC(=O)c4cc(OC)cc(OC)c4)n3)ccc21, the AC50 was 10.3 nM.

Same assay, conditions: DiI-HDL uptake fluorescence, 3 h, at 35 µM (top of the series)
In the case of COc1c(NC(=O)C(=O)c2ccc(OCCN3CCOCC3)c3ccccc23)cc(C(C)(C)C)cc1NS(C)(=O)=O, the “activity change, negative = inhibition” value was “inactive”.
